Series [1] addresses T1, Spike glycoprotein/Angiotensin-converting enzyme 2 (Severe acute respiratory syndrome coronavirus 2) (UniProt Q9BYF1+P0DTC2). In words: Inhibition of SARS CoV-2 S1 RBD/biotinylated ACE2 (unknown origin) protein-protein interaction at 0.8 uM preincubated with S1 protein for 60 mins followed by addition of ACE2 protein measured after 60 mins by ELISA relative to control. The conditions noted are these: time 120.0 min. Format: protein assay. The essentials:
(§1)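 SARS-CoV-2 S1 RBD coated at 2 µg/mL (60 min, 37 °C), then blocked with 1% BSA in PBS pH 7.2–7.4 (30 min, 37 °C). Compound (0.8, 4.0, 20.0 or 100.0 µM) incubated 60 min at 37 °C with 0.05% DMSO–PBS vehicle control. Biotin-ACE2 solution (0.5 µg/mL) added for 60 min, then ExtrAvidin-peroxidase (40 min) and OPD (10 min, RT, dark), read at 450 nm. Three trials; IC50 from four-parameter fit (bottom 0, Hill slope 1).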

For series [2], the system named is HK-2. Description: Nephrotoxicity against human HK-2 cells at 2.07 ppm incubated for 30 mins by LDH release based CytoTox 96 assay relative to control. Format: toxicity, cell-based. Conditions: hk-2, 0.5 h.
The target of series [3] is Spike glycoprotein/Angiotensin-converting enzyme 2 (Severe acute respiratory syndrome coronavirus 2, UniProt P0DTC2+Q9BYF1). Description: (§2) Inhibition of SARS CoV-2 S1 RBD/biotinylated ACE2 (unknown origin) protein-protein interaction preincubated with S1 protein for 60 mins followed by addition of ACE2 protein measured after 60 mins by ELISA. The format is protein assay. In short, it runs like this: as §1
Chain of Spike glycoprotein/Angiotensin-converting enzyme 2 (Q9BYF1 whole entry, looked up, other chains not shown): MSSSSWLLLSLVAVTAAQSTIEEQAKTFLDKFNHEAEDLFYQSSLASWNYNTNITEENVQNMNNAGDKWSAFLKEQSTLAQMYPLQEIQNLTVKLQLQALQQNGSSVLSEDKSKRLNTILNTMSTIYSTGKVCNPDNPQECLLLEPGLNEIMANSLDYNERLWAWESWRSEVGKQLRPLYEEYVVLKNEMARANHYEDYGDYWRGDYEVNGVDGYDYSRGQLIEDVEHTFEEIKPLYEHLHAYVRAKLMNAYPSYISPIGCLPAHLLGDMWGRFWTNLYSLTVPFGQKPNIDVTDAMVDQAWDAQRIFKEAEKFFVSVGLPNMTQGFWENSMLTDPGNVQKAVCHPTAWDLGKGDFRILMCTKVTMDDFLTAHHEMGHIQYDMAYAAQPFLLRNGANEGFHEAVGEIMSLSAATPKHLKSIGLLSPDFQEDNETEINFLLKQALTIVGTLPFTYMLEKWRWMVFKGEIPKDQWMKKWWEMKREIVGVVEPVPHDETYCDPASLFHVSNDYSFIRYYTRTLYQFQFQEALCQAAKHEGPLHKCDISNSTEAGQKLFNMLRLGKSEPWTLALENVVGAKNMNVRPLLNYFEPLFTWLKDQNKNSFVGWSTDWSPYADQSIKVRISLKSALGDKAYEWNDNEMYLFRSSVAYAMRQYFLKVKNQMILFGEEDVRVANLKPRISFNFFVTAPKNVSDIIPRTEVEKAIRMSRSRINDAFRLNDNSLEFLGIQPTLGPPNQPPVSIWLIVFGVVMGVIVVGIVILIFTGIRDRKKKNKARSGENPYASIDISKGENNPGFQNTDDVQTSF

Series [4] has as its target T1, Spike glycoprotein/Angiotensin-converting enzyme 2 (Severe acute respiratory syndrome coronavirus 2). Described as §2. Format: protein assay. The conditions noted are these: time 120.0 min. In short, it runs like this:
as §1

Series [5] has as its system H9c2. Description: Cardiotoxicity against rat H9c2 cells at 2.07 ppm incubated for 30 mins by LDH release based CytoTox 96 assay relative to control. Format: toxicity, cell-based. The conditions noted are these: h9c2, 0.5 h.
A short description of series [6]: Hepatotoxicity against human HepG2 cells at 2.07 ppm incubated for 30 mins by LDH release based CytoTox 96 assay relative to control. Format: toxicity, cell-based. The conditions noted are these: hepg2, 0.5 h.
Series [7] is described as follows: Hepatotoxicity against human HepG2 cells at 12.09 ppm incubated for 30 mins by LDH release based CytoTox 96 assay relative to control. Format: toxicity, cell-based. Conditions: hepg2, 0.5 h.
Series [8] relates to H9c2. In words: Cardiotoxicity against rat H9c2 cells at 12.09 ppm incubated for 30 mins by LDH release based CytoTox 96 assay relative to control. Conditions: h9c2, 0.5 h. Format: toxicity, cell-based.
In series [9] the test system is HK-2. In words: Nephrotoxicity against human HK-2 cells at 12.09 ppm incubated for 30 mins by LDH release based CytoTox 96 assay relative to control. The format is toxicity, cell-based. The conditions noted are these: hk-2, 0.5 h.
Series [10] concerns the target T1, Spike glycoprotein/Angiotensin-converting enzyme 2 (Severe acute respiratory syndrome coronavirus 2). Description: Inhibition of SARS CoV-2 S1 RBD/biotinylated ACE2 (unknown origin) protein-protein interaction at 100 uM preincubated with S1 protein for 60 mins followed by addition of ACE2 protein measured after 60 mins by ELISA relative to control. The format is protein assay. The conditions noted are these: time 120.0 min. The essentials:
as §1

Series [11] concerns H9c2. In words: Cardiotoxicity against rat H9c2 cells at 30.22 ppm incubated for 30 mins by LDH release based CytoTox 96 assay relative to control. The format is toxicity, cell-based. Conditions: h9c2, 0.5 h.
Series [12] addresses T1, Spike glycoprotein/Angiotensin-converting enzyme 2 (Severe acute respiratory syndrome coronavirus 2). In words: Inhibition of SARS CoV-2 S1 RBD/biotinylated ACE2 (unknown origin) protein-protein interaction at 100 uM preincubated with S1 protein for 60 mins followed by addition of ACE2 protein measured after 60 mins by ELISA. The conditions noted are these: time 120.0 min. The format is protein assay. In short, it runs like this:
as §1

Series [13] is described as follows: Hepatotoxicity against human HepG2 cells at 30.22 ppm incubated for 30 mins by LDH release based CytoTox 96 assay relative to control. Format: toxicity, cell-based. Conditions: hepg2, 0.5 h.
The test system of series [14] is HK-2. In words: Nephrotoxicity against human HK-2 cells at 30.22 ppm incubated for 30 mins by LDH release based CytoTox 96 assay relative to control. The format is toxicity, cell-based. Conditions: hk-2, 0.5 h.
Series [15] has as its system H9c2. In words: Cardiotoxicity against rat H9c2 cells at 1.54 ppm incubated for 30 mins by LDH release based CytoTox 96 assay relative to control. Format: toxicity, cell-based. The conditions noted are these: h9c2, 0.5 h.
Series [16] in a line: Hepatotoxicity against human HepG2 cells at 1.54 ppm incubated for 30 mins by LDH release based CytoTox 96 assay relative to control. Format: toxicity, cell-based. The conditions noted are these: hepg2, 0.5 h.
For series [17], the system named is HK-2. In words: Nephrotoxicity against human HK-2 cells at 1.54 ppm incubated for 30 mins by LDH release based CytoTox 96 assay relative to control. The format is toxicity, cell-based. The conditions noted are these: hk-2, 0.5 h.
Series [18] deals with H9c2. In words: Cardiotoxicity against rat H9c2 cells at 1.03 ppm incubated for 30 mins by LDH release based CytoTox 96 assay relative to control. The format is toxicity, cell-based. Conditions: h9c2, 0.5 h.
The nature of series [19]: Hepatotoxicity against human HepG2 cells at 1.03 ppm incubated for 30 mins by LDH release based CytoTox 96 assay relative to control. The conditions noted are these: hepg2, 0.5 h. Format: toxicity, cell-based.
For series [20], the system named is HK-2. Description: Nephrotoxicity against human HK-2 cells at 1.03 ppm incubated for 30 mins by LDH release based CytoTox 96 assay relative to control. Format: toxicity, cell-based. Conditions: hk-2, 0.5 h.
Series [21] relates to H9c2. Description: Cardiotoxicity against rat H9c2 cells at 4.71 ppm incubated for 30 mins by LDH release based CytoTox 96 assay relative to control. The format is toxicity, cell-based. The conditions noted are these: h9c2, 0.5 h.
A short description of series [22]: Hepatotoxicity against human HepG2 cells at 4.71 ppm incubated for 30 mins by LDH release based CytoTox 96 assay relative to control. The format is toxicity, cell-based. The conditions noted are these: hepg2, 0.5 h.
Series [23] deals with HK-2. Description: Nephrotoxicity against human HK-2 cells at 4.71 ppm incubated for 30 mins by LDH release based CytoTox 96 assay relative to control. Format: toxicity, cell-based. Conditions: hk-2, 0.5 h.

The source made the active and inactive calls. The calls are words filed in the database; no cut-off is given here.

Turning to `O=C(Oc1cc(O)c2c(=O)c(OC(=O)c3ccccc3)c(-c3ccc(OC(=O)c4ccccc4)c(O)c3)oc2c1)c1ccccc1`, the inhibition in series [1] was more than 50%.

For `CCOc1cc(O)c2c(=O)c(OCC)c(-c3ccc(OCC)c(O)c3)oc2c1`, in series [1], the inhibition is more than 50%.

As for `CCOc1cc(O)c2c(=O)c(OCC)c(-c3ccc(OCC)c(OCC)c3)oc2c1`, the results for the Activity (with HK-2 [2]; in the series on H9c2 [5]; in series [6]) were 5.5%, 0.11% and 1.47%, respectively. In addition, in series [3], half-maximal inhibition (IC50) was put at 5 µM. Further, the inhibition entry in series [4] was “Dose-dependent-effect”.

For the compound `CCCOc1cc(O)c2c(=O)c(OCCC)c(-c3ccc(OCCC)c(OCCC)c3)oc2c1`, the IC50 in [3] stood at 25.7 µM. In addition, the inhibition result in series [4] was “Dose-dependent-effect”. The figures for the Activity (in [7]; in the series with H9c2 [8]; in the series on HK-2 [9]) were 0.39%, 1.05% and 1.71%, respectively.

Compound `O=C1OC2(c3ccccc31)c1cc(I)c(O)c(I)c1Oc1c2cc(I)c(O)c1I` [ERYTHROSINE] yielded an IC50 in [3] of 6.16 µM. Besides, the inhibition result in series [4] was “Dose-dependent-effect”.

In the case of `O=C(Oc1cc(O)c2c(=O)c(OC(=O)c3ccccc3)c(-c3ccc(OC(=O)c4ccccc4)c(OC(=O)c4ccccc4)c3)oc2c1)c1ccccc1`, in [10], the inhibition is less than 50%.

Turning to `CC(=O)Oc1cc(O)c2c(=O)c(OC(C)=O)c(-c3ccc(OC(C)=O)c(OC(C)=O)c3)oc2c1`, the inhibition in series [1] was more than 50%.

For `O=c1c(O)c(-c2ccc(O)c(O)c2)oc2cc(O)cc(O)c12` [QUERCETIN], the Activity worked out at 12.93% in the series with H9c2 [11], 1.74% in series [13] and 1.56% in the series with HK-2 [14]. Also, the inhibition entry in series [12] was “inactive”.

Regarding `CCC(=O)Oc1cc(O)c2c(=O)c(OC(=O)CC)c(-c3ccc(OC(=O)CC)c(O)c3)oc2c1`, in [3], the concentration for half-maximal inhibition (IC50) amounted to 3.28 µM. In addition, in series [4], the inhibition entry is “Dose-dependent-effect”. Also, the Activity in the series with H9c2 [15] was found to be 1.95%; in series [16] it was 0.21%; with HK-2 [17], 0.26%.

`C=CCOc1cc(O)c2c(=O)c(OCC=C)c(-c3ccc(OCC=C)c(O)c3)oc2c1` had an inhibition in series [1] of more than 50%.

Compound `C=CCOc1cc(O)c2c(=O)c(OCC=C)c(-c3ccc(OCC=C)c(OCC=C)c3)oc2c1` registered a half-inhibitory concentration (IC50) in series [3] of 2.22 µM. Moreover, in series [4], the inhibition result was “Dose-dependent-effect”. Also, the Activity came to 1.83% in the series on H9c2 [18], 0% in series [19] and 0.04% with HK-2 [20].

In series [1], `O=c1c(OCc2ccccc2)c(-c2ccc(OCc3ccccc3)c(O)c2)oc2cc(OCc3ccccc3)cc(O)c12` yielded an inhibition of more than 50%.

The compound `O=c1c(OCc2ccc(F)cc2)c(-c2ccc(OCc3ccc(F)cc3)c(O)c2)oc2cc(OCc3ccc(F)cc3)cc(O)c12` yielded a half-inhibitory concentration (IC50) in series [3] of 7.52 µM. Moreover, in series [4], the inhibition result is “Dose-dependent-effect”. Also, the Activity in the series with H9c2 [21] amounted to 1.21%; in series [22], 0.4%; in the series with HK-2 [23], 1.29%.

The compound `O=c1c(OCc2ccc(F)cc2)c(-c2ccc(OCc3ccc(F)cc3)c(OCc3ccc(F)cc3)c2)oc2cc(OCc3ccc(F)cc3)cc(O)c12` returned an inhibition in series [10] of less than 50%.

For `CC(=O)Oc1cc(O)c2c(=O)c(OC(C)=O)c(-c3ccc(OC(C)=O)c(O)c3)oc2c1`, the inhibition in series [1] is more than 50%.

On to `CCC(=O)Oc1cc(O)c2c(=O)c(OC(=O)CC)c(-c3ccc(OC(=O)CC)c(OC(=O)CC)c3)oc2c1`, for which the inhibition in [1] was more than 50%.

In turn, `CCCOc1cc(O)c2c(=O)c(OCCC)c(-c3ccc(OCCC)c(O)c3)oc2c1` registered an inhibition in series [1] of more than 50%.

On to `O=c1c(OCc2ccccc2)c(-c2ccc(OCc3ccccc3)c(OCc3ccccc3)c2)oc2cc(OCc3ccccc3)cc(O)c12`, for which the inhibition in series [10] is less than 50%.
